Test results: ChEMBL document CHEMBL2401701, “Notable difference in anti-HIV activity of integrase inhibitors as a consequence of geometric and enantiomeric configurations” (Bioorg Med Chem Lett, 2013)
pEC50, pIC50: −log10 of the molar value. Active and inactive are the calls of the source. The rule behind the calls is not given here.

Legend:
[1] = molecular target: Human immunodeficiency virus type 1 integrase (Human immunodeficiency virus 1, UniProt Q7ZJM1); experiment: (§1) Inhibition of HIV-1 integrase strand transfer activity after 1 hr by ELISA
Procedure, shortened: (§2)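 DNA substrate (20 nM final), serially diluted compound, and recombinant HIV-1 integrase were combined in 20 mM HEPES pH 7.5, 10 mM MgCl₂, 5% PEG, 0.1 mg/mL BSA, 5 mM DTT. The mix was moved to streptavidin plates for 1 h at room temperature, then washed with NaOH/NaCl/EDTA and Tris-EDTA. Detection antibody was applied for 1 h at 37 °C, followed by TMB for 10 min and absorbance at 450 nm.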

[2] = molecular target: Human immunodeficiency virus type 1 integrase (Human immunodeficiency virus 1) (UniProt Q7ZJM1); experiment: as §1; procedure, shortened: as §2
[3] = Cytotoxicity against human MAGI cells by MTS assay; type: cell-based
[4] = molecular target: T1, CYP3A4 (Homo sapiens, UniProt P08684); experiment: Activity at CYP3A4 in human liver microsomes using triazolam as substrate at 12.5 uM preincubated for 3 mins prior to NADPH addition by HPLC-UV analysis relative to control; type: ADME, Microsome; conditions: probe triazolam, read-out: Activity
Procedure, shortened: (§3)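 Pooled mixed-gender human liver microsomes in 100 mM potassium phosphate (pH 7.4) with 5 mM MgCl₂, probe substrate at its Km-based level, and test compound. Final volume 100 µL. Preincubated 3 min at 37 °C, then started with 2 mM NADPH (final). Metabolite was read by HPLC-UV: 6β-hydroxytestosterone at 254 nm, 4-hydroxytriazolam at 260 nm, dextrorphan at 278 nm. Activity is given as % of control (100%), mean ± SD of three.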

[5] = molecular target: T2, CYP2D6 (Homo sapiens, UniProt P10635); experiment: Activity at CYP2D6 in human liver microsomes using dextromethorphan as substrate at 12.5 uM preincubated for 3 mins prior to NADPH addition by HPLC-UV analysis relative to control; type: ADME, Microsome; conditions: probe dextromethorphan, read-out: Activity; procedure, shortened: as §3
[6] = Half life in human liver microsomes at 50 uM preincubated for 3 mins prior to NADPH addition measured after 60 mins by HPLC analysis; type: ADME, Microsome
Procedure, shortened: (§4)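 Pooled mixed-gender human liver microsomes (0.5 mg/mL protein) were incubated with 2 mM NADPH, 0.5 U/mL G-6-P-DH, 5 mM MgCl₂ and 5 mM G-6-P in 100 mM potassium phosphate pH 7.4. After 3 min preincubation at 37 °C, NADPH was added to start the reaction, which ran 60 min. Samples taken at 0, 15, 30, 45 and 60 min were quenched with ice-cold acetonitrile, then run on reversed-phase C18 HPLC (phosphate pH 6.5/acetonitrile gradient) with UV at 360 nm. Data are mean ± SD of three.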

[7] = tested on: Liver microsomes; experiment: Metabolic stability in human liver microsomes assessed as retention time of metabolite at 50 uM by HPLC-UV analysis; type: ADME, Microsome; procedure, shortened: as §4
[8] = molecular target: T2, CYP2D6; experiment: Activity at CYP2D6 in human liver microsomes using dextromethorphan as substrate at 50 uM preincubated for 3 mins prior to NADPH addition by HPLC-UV analysis relative to control; type: ADME, Microsome; conditions: probe dextromethorphan, read-out: Activity; procedure, shortened: as §3
[9] = molecular target: T1, CYP3A4; experiment: Activity at CYP3A4 in human liver microsomes using triazolam as substrate at 25 uM preincubated for 3 mins prior to NADPH addition by HPLC-UV analysis relative to control; type: ADME, Microsome; conditions: probe triazolam, read-out: Activity; procedure, shortened: as §3
[10] = molecular target: T2, CYP2D6; experiment: Activity at CYP2D6 in human liver microsomes using dextromethorphan as substrate at 25 uM preincubated for 3 mins prior to NADPH addition by HPLC-UV analysis relative to control; type: ADME, Microsome; conditions: probe dextromethorphan, read-out: Activity; procedure, shortened: as §3
[11] = molecular target: T1, CYP3A4; experiment: Activity at CYP3A4 in human liver microsomes using testosterone as substrate at 12.5 uM preincubated for 3 mins prior to NADPH addition by HPLC-UV analysis relative to control; type: ADME, Microsome; conditions: probe testosterone, read-out: Activity; procedure, shortened: as §3
[12] = molecular target: T1, CYP3A4; experiment: Activity at CYP3A4 in human liver microsomes using testosterone as substrate at 25 uM preincubated for 3 mins prior to NADPH addition by HPLC-UV analysis relative to control; type: ADME, Microsome; conditions: probe testosterone, read-out: Activity; procedure, shortened: as §3
[13] = tested on: Human immunodeficiency virus 1; experiment: Antiviral activity against Human immunodeficiency virus 1 NL4-3 infected in human MAGI cells after 6 days by beta-galactosidase reporter gene assay; type: functional, organism-based; conditions: Human immunodeficiency virus 1, NL4-3, MAGI, 144 h
Procedure, shortened: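 MAGI cells carrying an LTR-β-galactosidase reporter were infected with HIV-1 in the presence of compound. After 6 days post-infection, cells were lysed and β-galactosidase activity was read by chemiluminescence. Values are means of three determinations.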

[14] = tested on: Liver microsomes; experiment: Metabolic stability in human liver microsomes assessed as retention time of parent compound at 50 uM by HPLC-UV analysis; type: ADME, Microsome; procedure, shortened: as §4
[15] = molecular target: T1, CYP3A4; experiment: Activity at CYP3A4 in human liver microsomes using triazolam as substrate at 50 uM preincubated for 3 mins prior to NADPH addition by HPLC-UV analysis relative to control; type: ADME, Microsome; conditions: probe triazolam, read-out: Activity; procedure, shortened: as §3

T1 sequence (P08684 whole entry): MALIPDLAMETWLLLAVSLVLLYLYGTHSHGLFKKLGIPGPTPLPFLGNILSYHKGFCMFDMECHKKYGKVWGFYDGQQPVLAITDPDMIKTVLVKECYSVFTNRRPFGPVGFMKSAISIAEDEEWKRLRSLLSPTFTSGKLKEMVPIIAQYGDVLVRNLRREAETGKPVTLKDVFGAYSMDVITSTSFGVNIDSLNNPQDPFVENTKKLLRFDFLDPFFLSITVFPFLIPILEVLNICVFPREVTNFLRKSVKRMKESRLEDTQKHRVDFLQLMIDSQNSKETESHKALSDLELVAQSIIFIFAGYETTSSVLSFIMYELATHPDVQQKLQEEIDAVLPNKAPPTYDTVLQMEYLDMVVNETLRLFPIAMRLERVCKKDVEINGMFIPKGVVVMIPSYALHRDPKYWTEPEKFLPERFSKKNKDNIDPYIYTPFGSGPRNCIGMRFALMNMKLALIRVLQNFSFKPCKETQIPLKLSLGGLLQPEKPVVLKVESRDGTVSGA
T2 sequence (P10635 whole entry): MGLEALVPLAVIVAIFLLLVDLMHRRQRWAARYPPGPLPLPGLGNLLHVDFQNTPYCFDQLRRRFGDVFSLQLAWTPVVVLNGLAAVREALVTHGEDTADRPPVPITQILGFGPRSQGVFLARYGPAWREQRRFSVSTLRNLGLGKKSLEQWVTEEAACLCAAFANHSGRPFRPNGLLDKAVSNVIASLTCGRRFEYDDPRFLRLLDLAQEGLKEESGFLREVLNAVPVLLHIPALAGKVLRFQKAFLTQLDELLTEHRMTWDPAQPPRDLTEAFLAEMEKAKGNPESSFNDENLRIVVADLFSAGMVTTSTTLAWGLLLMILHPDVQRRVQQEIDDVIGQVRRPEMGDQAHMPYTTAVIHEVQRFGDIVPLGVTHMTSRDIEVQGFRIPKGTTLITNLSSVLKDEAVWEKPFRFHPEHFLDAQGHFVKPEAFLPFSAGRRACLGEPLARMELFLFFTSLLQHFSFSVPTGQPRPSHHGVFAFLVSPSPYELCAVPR
Sequence of Human immunodeficiency virus type 1 integrase (Human immunodeficiency virus 1) (Q7ZJM1 as listed by the source): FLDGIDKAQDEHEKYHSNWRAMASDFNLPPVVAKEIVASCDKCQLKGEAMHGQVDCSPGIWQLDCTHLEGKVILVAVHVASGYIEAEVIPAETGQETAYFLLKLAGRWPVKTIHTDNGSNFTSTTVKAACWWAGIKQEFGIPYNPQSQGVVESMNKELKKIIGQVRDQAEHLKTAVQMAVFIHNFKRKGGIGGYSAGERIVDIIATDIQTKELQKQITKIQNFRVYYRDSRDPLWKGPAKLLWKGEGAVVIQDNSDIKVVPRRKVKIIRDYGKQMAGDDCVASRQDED
Sequence of Human immunodeficiency virus type 1 integrase (Q7ZJM1 whole entry): as the sequence (Q7ZJM1 as listed by the source) above

SMILES: O=C(/C=C(\O)c1cc(Cc2ccc(F)cc2F)cn(Cc2ccccc2F)c1=O)C(=O)N[C@@H]1CCC[C@H]1O (racemic)
- pIC50 [1]: 7.32

SMILES: O=C(/C=C(\O)c1cc(Cc2ccc(F)cc2F)cn(Cc2ccccc2F)c1=O)C(=O)N[C@@H]1CCC[C@@H]1O (racemic)
- inhibition [2]: inactive

SMILES: O=C(/C=C(\O)c1cc(Cc2ccc(F)cc2F)cn(Cc2ccccc2F)c1=O)C(=O)N[C@H]1CCC[C@@H]1O
- CC50 [3]: 40400 nM
- activity at 12.5 µM [4]: 124%
- activity at 12.5 µM [5]: 86%
- half-life at 50 µM [6]: 2 h
- Retention_time [7]: 9.1 min
- activity at 50 µM [8]: 87%
- activity at 25 µM [9]: 98%
- activity at 25 µM [10]: 87%
- activity at 12.5 µM [11]: 109%
- activity at 25 µM [12]: 97%
- pEC50 [13]: 7.60
- EC90 [13]: 415 nM
- Retention_time [14]: 10.48 min
- activity at 50 µM [15]: 100%

SMILES: O=C(/C=C(\O)c1cc(Cc2ccc(F)cc2F)cn(Cc2ccccc2F)c1=O)C(=O)N[C@@H]1CCC[C@H]1O
- CC50 [3]: 137000 nM
- pEC50 [13]: 7.37
- EC90 [13]: 871 nM
